Unmarked numbers belong to inactive results. Results filed as inconclusive are left out. Active and inactive are the calls of the source.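 The calls were made as follows, unless noted: active = viability increase at or above a cutoff of the median across tested compounds plus 3 SD (cut at about 8.5% in these data, passing the limit was not always enough); inconclusive = some gains above the cutoff, reason not given; inactive = the rest.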
Tests used:
[1] = OD615 S. cerevisiae growth inhibition, permissive medium, pilot counter-assay, permissive growth control for S. cerevisiae lifespan shortening project (AID 705;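 active = growth inhibition above 25% in both replicates, a cutoff set 3 SD above the mean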); conditions: OD615, 24 h, at 10 µM, hits give high values
Method in brief: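 System: S. cerevisiae with engineered DeaD lifespan system. Medium: SC raffinose/galactose permissive medium. Doses: single compound dose of 10 µM, 0.25% DMSO final. Schedule: 24 h exposure, 30 °C. Measured by: OD615 turbidity read. Read-out: growth inhibition.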

[2] = Restrictive medium S. cerevisiae growth inhibition, OD615, pilot screen of yeast lifespan reduction project, restrictive growth control (AID 706;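 active = growth inhibition above a set limit, 3 SD over mean compound inhibition, in both replicates, cut at about 43% in these data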;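 also: modified DeaD lifespan yeast strain shifted to restrictive glucose medium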); conditions: OD615, 48 h, at 10 µM, hits give high values
Method in brief: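 Assay system – genetically modified Saccharomyces cerevisiae, DeaD replicative lifespan assay strain · Medium – CSMM-D glucose medium · Doses – 10 µM compound, 0.25% DMSO · Times – 4 h pre-incubation, 48 h exposure at 30 °C · Signal – optical density at 615 nm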

[3] = viability gain of MRP-1-high H69AR cells under doxorubicin, pilot screen, MRP-1 activator project, CellTiter-Glo, duplicate (AID 807); conditions: H69AR viability with doxorubicin, CellTiter-Glo luminescence; at 10 µM; hits give high values;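 also: compound pretreatment 18-22 h then 72 h combined with doxorubicin; 0% = doxorubicin alone and 100% = vehicle without doxorubicin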
[4] = growth suppression of beta-catenin knockout HCT116, pilot screen, human colon tumor cells (AID 823;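 active = cell viability at or below a set limit in both duplicate runs, the limit being the all-compound median minus 4 SD, cut at about 23% in these data, passing the limit was not always enough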;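 also: 0% = wells killed by 20 µM Hyamine and 100% = untreated DMSO cell wells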); conditions: CellTiter-Glo, 60 h, at 10 µM, hits give low values
[5] = growth suppression of PTEN-deleted HCT116, pilot screen, cell-based, HCT116 clonal line, CellTiter-Glo (AID 824;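 active = viability at or below 27.92% in each of two runs, the all-compound median minus 4 SD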;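 also: 0% = 20 µM Hyamine control and 100% = vehicle cell control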); conditions: 60 h, at 10 µM, hits give low values
[6] = inhibitors of the yeast RAM network, pilot screen, dse1pr::URA3 reporter, 5-FOA selection (AID 869;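 active = inhibition over a set limit, the all-compound mean plus 3 SD, in both replicate runs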;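 also: 0% = DMSO wells with no growth and 100% = 10 µM 1-NA-PP1 with full growth; RAM network block rescues cells from 5-FOA so hits raise OD615 growth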); conditions: S. cerevisiae dse1pr::URA3 5-FOA growth, OD615, 2 d; at 10 µM; hits give high values; strain carries analog-sensitive mutant Cbk1 kinase
[7] = RAM signaling pathway blockade in yeast – S. cerevisiae, Pdr1DBD-CYC8 efflux-inhibited sensitized strain, primary screen (AID 1298;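 active = RAM network inhibition above 8.4% in each of two replicates, 3 SD over the compound average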;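 also: 0% = DMSO untreated cells without growth and 100% = 10 µM 1-NA-PP1 full growth; higher means more yeast growth rescued from 5-FOA killing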); conditions: S. cerevisiae cbk1-as DSE1-URA3 strain, 5-FOA growth OD615, 2 d; at 50 µM; hits give high values

SMILES	growth inhibition [1]	growth inhibition [2]	viability increase [3]	viability [4]	viability [5]	inhibition [6]	RAM network inhibition [7]
COc1ccc(-c2nnc(NC(=O)C(C)C)s2)c(OC)c1	-18.6%	-10.3%	-2.16%	96%	88.8%	4.28%	9.53%
CCC1CCCCN1C(=O)CSc1nc(N)c(NC(=O)c2ccco2)c(=O)[nH]1 (stereo unspecified)	12.5%	10.7%	-2.48%	106%	99%	2.09%	2.2%
O=C(COc1ccccc1F)c1ccc(O)cc1O	-0.53%	3.7%	1.2%	101%	106%	0.25%	-1.69%
CCOC(=O)Cc1csc(NC(=O)COc2ccc(OC)cc2)n1	-22.4%	-8.99%	-2.2%	97.2%	92.2%	1.89%	0.64%
CCCOC(=O)C1C2C=CC3(CN(c4ccc(Cl)c(F)c4)C(=O)C13)O2 (stereo unspecified)	4.25%	0.67%	-2.67%	93.4%	86.5%	-0.06%	1.54%
CCOC(=O)N1CCC(Nc2c(OCC)c(=O)c2=O)CC1	-10.2%	10.1%	-0.57%	102%	96.4%	1.31%	5.22%
CCN1CCN(C(=O)Cn2c(=O)sc3ccccc32)CC1	-10.6%	4.76%	-2.64%	107%	96.6%	-0.225%	0.05%
O=C(Cc1ccccc1)NCCn1ccc2ccccc21	-10.7%	-13.2%	-1.79%	94.6%	88.8%	0.01%	3.55%
CCC(C)NC(=O)c1ccc(NC(=O)C2CCCO2)cc1 (stereo unspecified)	-6.02%	-6.03%	3.38%	100%	100%	4.56%	1.78%
OCCn1c(SCCOc2ccccc2F)nc2ccccc21	-4.44%	-1.06%	-3.24%	91.5%	88.4%	2.67%	2.71%
c1ccc(CN2CCN(c3nc4ccccc4n4cnnc34)CC2)cc1	-4.76%	-16.2%	-1.7%	94.8%	86%	0.625%	2.12%
Cc1cccc(OCC(=O)NCc2ccncc2)c1C	-7.54%	-7.64%	-1.63%	99.4%	104%	0.525%	4.22%
CCCC(=O)N1CC(=O)Nc2ccc(F)cc2C1c1ccccc1 (stereo unspecified)	-5.99%	-15.7%	-1.01%	111%	92.6%	3.18%	3.75%
CC1CCN(c2nc(-c3ccco3)c3c(c2C#N)CC(C)(C)OC3)CC1	-15%	-3.74%	-6.85%	90.8%	89.6%	0.175%	0.92%
S=c1sc2c(N3CCOCC3)ncnc2n1-c1ccccc1	-11.6%	8.65%	-3.12%	102%	94.9%	1.64%	4.8%
C=CCNC(=O)c1cnc2n(c1=O)CCS2	5.17%	5.46%	2.16%	103%	109%	1.68%	-1.87%
COc1ccc(N(CC(=O)N2CCCCC2)S(=O)(=O)c2c(C)nn(C)c2C)cc1	-5.81%	5.36%	-2.35%	105%	96.7%	1.69%	2.99%

SMILES	growth inhibition [1]	growth inhibition [2]	viability increase [3]	viability [4]	viability [5]	inhibition [6]	RAM network inhibition [7]
CN1CCN(S(=O)(=O)c2cccc(S(=O)(=O)c3ccc(Cl)c(Cl)c3)c2)CC1	-1.71%	-7.33%	-2.58%	91.1%	83.7%	0.59%	4.5%
O=C(NCCN1CCCCCC1)C1CCC(CNS(=O)(=O)c2cccc3cccnc23)CC1 (stereo unspecified)	-8.39%	-3.45%	-3.58%	90.7%	93.8%	1.59%	10%
CC1(C)CCCC2=C1CC1C(=O)N(O)C(=O)C1C2 (stereo unspecified)	-8.79%	-12.1%	-1.21%	102%	87.8%	1.96%	1.62%
Cc1cc(NC(=O)CSc2cn(C)c3ccccc23)no1	-8.73%	4.95%	-2.87%	97.6%	99.1%	0.48%	1.44%
Cc1cnn(-c2ccc3nnc(-c4ccc(Br)cc4)n3n2)c1	-5.48%	-11.2%	-4.96%	85.9%	84.1%	1.4%	3.52%
O=C(c1cccc(F)c1)N1CCN=C1SCc1cccnc1	-2.18%	8.84%	-0.35%	102%	96.3%	0.32%	0.89%
CCC1CC(C)(C(=O)Nc2ccc(S(N)(=O)=O)cc2)OC1=O (stereo unspecified)	-2.94%	3.6%	1.12%	102%	98.1%	1.36%	3.69%
O=C(Cn1cc2c(n1)CCCC2)Nc1cc(-c2cccc(Cl)c2)no1	3.94%	3.73%	0.67%	99.2%	87.2%	0.9%	2.24%
CNC(=O)N(C1=NCC(C)(C)S1)c1ccc(F)c(Cl)c1	-4.53%	-16.6%	-6.94%	40.4%	35.7%	1.26%	4.61%
CCOc1ccc(C(=O)Nc2cc(=O)n(C)c(=O)n2C)cc1	-29.3%	-26.3%	-0.98%	101%	97.5%	1.9%	0.62%
CC(CNC(=O)c1ccc(Br)o1)NC(=O)c1ccc(Br)o1 (stereo unspecified)	-0.8%	2.43%	-0.71%	99%	97.8%	1.46%	1.17%
COc1ccc(N(CC(=O)NCc2cccnc2)S(=O)(=O)c2c(C)nn(C)c2C)cc1	-19.9%	-19.4%	-1.49%	98.5%	95.2%	1.57%	7.6%
Cc1cc(C(=O)Nc2ccc3c(c2)OCCO3)co1	-4.03%	5.26%	-0.16%	96.7%	92.1%	0.06%	-0.41%
COc1ccccc1NC(=O)CSc1nnc(-c2ccccc2)o1	-16%	-11%	-0.16%	77.6%	71.1%	2.4%	1.53%
O=S(=O)(NCc1ccc2c(c1)OCO2)c1cnc[nH]1	-5.07%	0.305%	1.17%	107%	106%	0.885%	0.72%
CCOC(=O)CSC1=C(C#N)C(c2ccccc2OC)CC(=O)N1 (stereo unspecified)	-14%	-1.51%	-6.53%	27.5%	27.4% (active)	0.27%	-0.77%

— PubChem BioAssay
